In ChEMBL document CHEMBL3868627, “Radical scavenging and antibacterial activity of caffemides against gram positive, gram negative and clinical drug resistance bacteria” (Bioorg Med Chem Lett, 2016):
pEC50: −log10 of the molar value.

Test: Antioxidant activity assessed as DPPH free radical scavenging activity measured after 30 mins by spectrophotometry
Assay type: functional
Procedure, shortened: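 DPPH radical scavenging in ethanolic solution with a final DPPH concentration of 100 µM. Absorbance read at 517 nm. Percent inhibition = (A control − A test)/A control, where the control is DPPH without sample. The inhibition-versus-concentration plot gives EC50, the concentration giving a 50% drop in absorbance. Mean ± S.D. of three independent trials.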

Point of comparison: `O=C(/C=C/c1ccc(O)c(O)c1)Nc1ccccc1`, pEC50 4.28. Against it:
- O=C(O)/C=C/c1ccc(O)c(O)c1 [CAFFEIC ACID] — 0.23 log units higher, 4.51
- CC(C)(C)c1ccc(O)c(NC(=O)/C=C/c2ccc(O)c(O)c2)c1 — 0.64 log units higher, 4.92
- Nc1ccc(NC(=O)/C=C/c2ccc(O)c(O)c2)cc1 — within 0.2 log units, 4.44
- O=C(/C=C/c1ccc(O)c(O)c1)Nc1cc(Cl)c(O)c(Cl)c1 — 0.98 log units higher, 5.26
- CC(=O)c1cccc(NC(=O)/C=C/c2ccc(O)c(O)c2)c1 — 0.69 log units higher, 4.97
- O=C(/C=C/c1ccc(O)c(O)c1)Nc1ccc(F)cc1 — 0.34 log units higher, 4.62
- O=C(/C=C/c1ccc(O)c(O)c1)NCCc1c[nH]c2ccccc12 — within 0.2 log units, 4.23
- Cc1cc([N+](=O)[O-])ccc1NC(=O)/C=C/c1ccc(O)c(O)c1 — 0.60 log units higher, 4.88
- VITAMIN E — within 0.2 log units, 4.29
- O=C(/C=C/c1ccc(O)c(O)c1)Nc1ccc([N+](=O)[O-])cc1 — 0.86 log units higher, 5.14
- O=C(/C=C/c1ccc(O)c(O)c1)Nc1ccc2ccccc2c1 — within 0.2 log units, 4.33
- O=C(/C=C/c1ccc(O)c(O)c1)Nc1ccccc1Sc1ccccc1 — 0.29 log units higher, 4.57
